Assay results published in ChEMBL document CHEMBL3351516, “Efficient synthesis of eudistomin U and evaluation of its cytotoxicity” (Bioorg Med Chem Lett, 2014).
Converted amounts (≈) assume the structure as drawn.

Columns and labels:
[1] = Cytotoxicity against human C19 cells after 24 hrs by MTT assay; assay type: functional, cell-based; details: C19, 24 h
Summary of the method: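 Thawed C-19 leukemia cells were grown 48 h in IMDM with penicillin, streptomycin and L-glutamate at 37 °C, 5% CO₂. Plated at 10,000 cells/well in IMDM, held 24 h, then treated 24 h with 0.1–300 µM (0.1% DMSO); DMSO control row. MTT (5 mg/mL in PBS, 20 µL/well) for 2 h, dissolved in DMSO, A490. IC50 from sigmoidal fit of percent survival.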

[2] = Cytotoxicity against human Caov3 cells after 24 hrs by MTT assay; assay type: functional, cell-based; details: Caov-3, 24 h
Summary of the method: (§1)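 Cells were grown 72 h in DMEM/F12 with penicillin, streptomycin and L-glutamate, trypsinized and counted. Plated at 10,000 cells/well in IMDM, held 24 h at 37 °C, 5% CO₂, then treated 24 h with 0.1–300 µM (0.1% DMSO); DMSO control row. MTT (5 mg/mL in PBS, 20 µL/well) for 2 h, dissolved in DMSO, A490. Sigmoidal-fit IC50 from percent survival.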

[3] = Cytotoxicity against human WM266.4 cells after 24 hrs by MTT assay; assay type: functional, cell-based; details: WM 266-4, 24 h; summary of the method: as §1
Streptococcus pyogenes = assay: Antibacterial activity against Streptococcus pyogenes measured after overnight incubation by spectrophotometry; assay type: functional, organism-based
Summary of the method: (§2)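 Bacteria were grown overnight at 37 °C in Luria broth, subcultured to OD 0.1 and grown 2 h more. Culture was added to cuvettes holding 0.1–300 µM test agent (0.3% DMSO). Controls were DMSO and streptomycin: 0.500 µg/mL for P. aeruginosa, 0.0625 µg/mL for the others. Shaken at 37 °C with OD read every 2.5 h in duplicate to about 7.5 h. IC50 from sigmoidal fit, mean of three trials.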

Staphylococcus aureus = assay: Antibacterial activity against Staphylococcus aureus measured after overnight incubation by spectrophotometry; assay type: functional, organism-based; summary of the method: as §2
[4] = system: Mycolicibacterium smegmatis; assay: Antibacterial activity against Mycobacterium smegmatis measured every 2.5 hrs by spectrophotometry; assay type: functional, organism-based
Summary of the method: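 M. smegmatis MC²155 was grown 48 h at 37 °C with shaking in 7H9 complete medium with Tween, diluted 1:1000 and grown overnight. It was then subcultured to OD 0.1 and grown 2 h. Exposed to 0.1–300 µM (0.3% DMSO), with DMSO and streptomycin 0.250 µg/mL controls. Shaken at 37 °C, OD read every 2.5 h in duplicate to about 7.5 h. Sigmoidal-fit IC50, mean of three trials.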

Pseudomonas aeruginosa = assay: Antibacterial activity against Pseudomonas aeruginosa measured after overnight incubation by spectrophotometry; assay type: functional, organism-based; summary of the method: as §2
Candida albicans = assay: Antibacterial activity against Candida albicans measured every 2.5 hrs by spectrophotometry; assay type: functional, organism-based
Summary of the method: (§3)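 Yeasts were grown overnight at 30 °C: S. cerevisiae in synthetic dextrose medium, C. albicans wild-type diploid in WYPD with glucose. Subcultured to OD 0.1 and grown 2 h. Exposed to 0.1–300 µM (0.3% DMSO), with DMSO and caspofungin 1 µg/mL controls. Shaken at 30 °C, OD read every 2.5 h in duplicate to about 7.5 h. Sigmoidal-fit IC50, mean of three trials.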

Saccharomyces cerevisiae = assay: Antibacterial activity against Saccharomyces cerevisiae measured every 2.5 hrs by spectrophotometry; assay type: functional, organism-based; summary of the method: as §3
Escherichia coli = assay: Antibacterial activity against Escherichia coli measured after overnight incubation by spectrophotometry; assay type: functional, organism-based; summary of the method: as §2
P388 = assay: Growth inhibition of mouse P388 cells at 10 uM; assay type: functional; details: read-out: GI

## c1ccc2c(-c3nccc4c3[nH]c3ccccc34)c[nH]c2c1
[1]
  IC50: 15.6 µg/mL (≈ 55.1 µM)
[2]
  IC50: 24.9 µg/mL (≈ 87.9 µM)
[3]
  IC50: 27.5 µg/mL (≈ 97.1 µM)
Streptococcus pyogenes
  IC50: 3.4 µg/mL (≈ 12 µM)
Staphylococcus aureus
  IC50: 6.4 µg/mL (≈ 22.6 µM)
[4]
  IC50: 3.6 µg/mL (≈ 12.7 µM)
Pseudomonas aeruginosa
  IC50: 27.7 µg/mL (≈ 97.8 µM)
Candida albicans
  IC50: > 30 µg/mL
Saccharomyces cerevisiae
  IC50: > 300 µg/mL
Escherichia coli
  IC50: 12.3 µg/mL (≈ 43.4 µM)
P388
  inhibition of growth at 10 µM: 38%
